pIC50, pKd: −log10 of the molar value. Like-named read-outs stand apart in the source and are kept apart here.

In data set [1] the target is T1, purified, recombinant DCLK1 kinase domain (Homo sapiens, UniProt O15075).
T1 sequence (O15075 351-689 isoform O15075-2): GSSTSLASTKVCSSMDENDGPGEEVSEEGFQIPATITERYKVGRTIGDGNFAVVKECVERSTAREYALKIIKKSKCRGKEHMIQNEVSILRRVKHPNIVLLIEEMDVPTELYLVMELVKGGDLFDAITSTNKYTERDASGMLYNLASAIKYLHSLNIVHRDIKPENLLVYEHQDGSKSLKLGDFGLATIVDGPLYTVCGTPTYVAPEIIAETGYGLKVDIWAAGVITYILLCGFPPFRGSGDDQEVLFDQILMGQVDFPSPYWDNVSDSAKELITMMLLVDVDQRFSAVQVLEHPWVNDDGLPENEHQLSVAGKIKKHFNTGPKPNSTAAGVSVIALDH
Briefly: DCLK1 isothermal titration calorimetry. Type of data set: binding.

Data set [2] addresses T2, ERK5 (Homo sapiens, UniProt Q13164). The data set is described as follows: ERK5 KINOMEscan binding assay.
In data set [3] the target is T2, ERK5. Briefly: ERK5 32P-ATP kinase assay. Type of data set: biochemical. The following applies: ERK5 kinase assay IC50, 32P-ATP; Table 1.
Data set [4] addresses T2, ERK5. Briefly: ERK5 cellular kinase assay in HeLa cells. Type of data set: cell-based.
The target of the next data set is LRRK2 (Homo sapiens, UniProt Q5S007). The data set is described as follows: LRRK2 ADAPTA kinase assay. Type of data set: biochemical. The following applies: Table 1.
LRRK2, sequence (Q5S007 whole entry): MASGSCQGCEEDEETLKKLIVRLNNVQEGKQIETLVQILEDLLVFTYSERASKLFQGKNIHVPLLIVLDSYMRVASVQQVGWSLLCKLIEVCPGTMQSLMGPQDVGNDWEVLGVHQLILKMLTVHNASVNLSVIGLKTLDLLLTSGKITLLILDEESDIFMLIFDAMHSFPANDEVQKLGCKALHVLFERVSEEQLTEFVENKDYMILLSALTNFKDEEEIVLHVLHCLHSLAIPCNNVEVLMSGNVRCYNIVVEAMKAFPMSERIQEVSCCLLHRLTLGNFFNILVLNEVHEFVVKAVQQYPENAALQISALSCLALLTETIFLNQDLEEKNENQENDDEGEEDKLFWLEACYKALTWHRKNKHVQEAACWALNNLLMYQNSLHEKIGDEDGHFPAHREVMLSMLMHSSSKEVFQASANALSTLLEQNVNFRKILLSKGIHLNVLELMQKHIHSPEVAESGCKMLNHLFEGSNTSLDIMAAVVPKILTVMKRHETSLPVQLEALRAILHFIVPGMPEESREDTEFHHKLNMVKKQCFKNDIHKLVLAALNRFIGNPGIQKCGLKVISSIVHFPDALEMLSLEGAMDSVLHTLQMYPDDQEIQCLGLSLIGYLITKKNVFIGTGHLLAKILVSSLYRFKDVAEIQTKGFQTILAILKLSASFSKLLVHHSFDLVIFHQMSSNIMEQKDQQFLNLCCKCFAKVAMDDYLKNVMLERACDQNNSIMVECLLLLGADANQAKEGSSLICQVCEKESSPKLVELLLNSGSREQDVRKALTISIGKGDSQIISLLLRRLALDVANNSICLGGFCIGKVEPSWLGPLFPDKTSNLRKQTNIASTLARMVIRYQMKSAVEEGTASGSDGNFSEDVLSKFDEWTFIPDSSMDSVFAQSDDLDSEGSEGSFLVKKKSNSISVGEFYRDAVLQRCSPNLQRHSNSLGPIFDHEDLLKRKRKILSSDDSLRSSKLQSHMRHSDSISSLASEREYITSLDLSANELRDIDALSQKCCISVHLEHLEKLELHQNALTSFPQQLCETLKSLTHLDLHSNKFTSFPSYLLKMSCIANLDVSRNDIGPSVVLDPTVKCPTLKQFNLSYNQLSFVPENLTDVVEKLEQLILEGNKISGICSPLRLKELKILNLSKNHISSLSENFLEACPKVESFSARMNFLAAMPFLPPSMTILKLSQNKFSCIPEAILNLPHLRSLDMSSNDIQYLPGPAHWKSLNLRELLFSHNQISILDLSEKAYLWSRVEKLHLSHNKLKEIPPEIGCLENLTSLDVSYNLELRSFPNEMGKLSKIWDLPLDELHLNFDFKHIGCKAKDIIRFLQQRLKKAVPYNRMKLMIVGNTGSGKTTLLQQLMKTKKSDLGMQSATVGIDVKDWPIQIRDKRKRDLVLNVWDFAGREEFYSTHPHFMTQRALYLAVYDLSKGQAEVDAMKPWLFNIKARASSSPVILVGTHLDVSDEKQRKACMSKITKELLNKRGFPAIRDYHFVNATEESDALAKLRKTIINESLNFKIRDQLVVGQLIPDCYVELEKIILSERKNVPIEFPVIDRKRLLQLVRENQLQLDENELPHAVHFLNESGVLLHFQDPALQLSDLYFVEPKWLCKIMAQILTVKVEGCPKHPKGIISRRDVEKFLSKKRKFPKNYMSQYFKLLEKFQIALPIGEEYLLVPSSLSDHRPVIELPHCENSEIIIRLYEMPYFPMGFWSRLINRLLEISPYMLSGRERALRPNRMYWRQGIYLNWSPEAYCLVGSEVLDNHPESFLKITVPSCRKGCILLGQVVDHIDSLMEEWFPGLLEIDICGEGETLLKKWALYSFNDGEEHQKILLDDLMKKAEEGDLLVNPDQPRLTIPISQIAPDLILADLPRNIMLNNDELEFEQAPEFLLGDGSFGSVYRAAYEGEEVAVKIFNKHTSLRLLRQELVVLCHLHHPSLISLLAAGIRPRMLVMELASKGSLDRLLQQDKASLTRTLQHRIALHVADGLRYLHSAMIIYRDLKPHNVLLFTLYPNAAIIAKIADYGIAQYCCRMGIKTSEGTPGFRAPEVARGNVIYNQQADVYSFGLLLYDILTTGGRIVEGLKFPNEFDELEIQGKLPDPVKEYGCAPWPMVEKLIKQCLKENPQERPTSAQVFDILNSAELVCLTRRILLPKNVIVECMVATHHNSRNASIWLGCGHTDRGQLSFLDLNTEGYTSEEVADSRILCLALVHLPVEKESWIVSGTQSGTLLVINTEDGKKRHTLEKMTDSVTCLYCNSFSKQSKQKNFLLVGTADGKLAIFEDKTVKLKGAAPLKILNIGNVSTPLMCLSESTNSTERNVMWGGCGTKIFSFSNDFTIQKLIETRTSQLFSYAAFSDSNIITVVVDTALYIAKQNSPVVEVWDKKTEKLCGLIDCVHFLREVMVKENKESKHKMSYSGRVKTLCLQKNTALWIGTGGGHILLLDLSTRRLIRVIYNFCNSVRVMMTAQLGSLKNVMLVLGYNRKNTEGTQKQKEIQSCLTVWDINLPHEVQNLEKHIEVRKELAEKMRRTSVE
The subject of data set [5] is PATU-8988T cells. Briefly: Cell viability, 2D-adherent monolayer culture, PATU-8988T. To be noted: 120 h, read-out: PATU-8988T cells 2D monolayer culture IC50. Type of data set: cell-based, human. In short, it runs like this: (§1)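 PATU-8988T and PATU-8902 cells were plated at 100 cells/well in 50 μL media, either adherent (2D) or in ultra-low attachment spheroid plates (3D), overnight. Test compound was pin-transferred and cells were incubated 120 h. Viability was read by CellTiter-Glo luminescence after 15 min at room temperature. Data were normalized to DMSO-treated wells per cell line and fitted.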

Data set [6] deals with PATU-8988T cells. The data set is described as follows: Cell viability, ultra-low adherent 3D-spheroid culture, PATU-8988T. Type of data set: cell-based, human. The following applies: 120 h, read-out: PATU-8988T cells 3D spheroid culture IC50. In short, it runs like this: (§2)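 PATU-8902 or PATU-8988T cells were plated at 100 cells/well and left overnight to adhere (2D plates) or to form spheroids (ultra-low-attachment 3D spheroid plates). Compound was pin-transferred, then 120 h incubation. Viability by CellTiter-Glo luminescence after 15 min at room temperature, normalized to DMSO-treated wells for each cell line.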

The test system of data set [7] is PATU-8902 cells. Briefly: Cell viability, 2D-adherent monolayer culture, PATU-8902. Type of data set: cell-based, human. The following applies: read-out: PATU-8902 cells 2D monolayer culture IC50. In short, it runs like this:
as §2

Data set [8] has as its system PATU-8902 cells. The data set is described as follows: Cell viability, ultra-low adherent 3D-spheroid culture, PATU-8902. Type of data set: cell-based, human. The following applies: read-out: PATU-8902 cells 3D spheroid culture IC50. In short, it runs like this:
as §1

The subject of the next data set is PANFR0172_T4. The data set is described as follows: Patient-derived pancreatic organoid viability, PANFR0172_T4. Type of data set: cell-based, human. To be noted: read-out: PANFR0172_T4 3D organoid culture IC50. In short, it runs like this: (§3)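 Patient-derived PDAC organoids were dissociated to single cells and plated at 1000 viable cells/well in complete organoid medium with 10% Matrigel, in ultra-low-attachment 384-well plates. After 24 h, compound was added by digital dispenser, then 7 days incubation. Read-out was CellTiter-Glo 3D luminescence after 1 h shaking at room temperature, normalized to DMSO wells for each culture.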

The subject of the next data set is PANFR0029_T2. The data set is described as follows: Patient-derived pancreatic organoid viability, PANFR0029_T2. Type of data set: cell-based, human. To be noted: read-out: PANFR0029_T2 3D organoid culture IC50. In short, it runs like this:
as §3

In another data set the test system is zebrafish. The data set is described as follows: Toxicity evaluation during zebrafish embryonic development. Type of data set: in vivo. To be noted: days 1 to 8 post-fertilization, in fish water at concentrations up to 10 μM.
For a further data set, the system named is rat hippocampal neurons. Briefly: Rat primary hippocampal neuron viability. Type of data set: cell-based. The following applies: concentrations up to 10 μM, 24 hours. In short, it runs like this: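 Rat primary hippocampal neurons on poly-L-lysine-coated coverslips were treated at DIV6 for 24 h with DMSO or test compound. They were then fixed in glutaraldehyde-containing cytoskeleton buffer with Triton X-100, followed by NaBH4, permeabilized in TBS with 0.5% Triton X-100, and processed for immunofluorescence.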

Data set [9] is described as follows: Maximum dose tolerability evaluation in mice. Type of data set: in vivo, C57B6/6J mice. The following applies: doses up to 100 mg/kg, oral gavage daily for two weeks, no adverse effects, no loss of body weight.

T2 sequence (Q13164 whole entry): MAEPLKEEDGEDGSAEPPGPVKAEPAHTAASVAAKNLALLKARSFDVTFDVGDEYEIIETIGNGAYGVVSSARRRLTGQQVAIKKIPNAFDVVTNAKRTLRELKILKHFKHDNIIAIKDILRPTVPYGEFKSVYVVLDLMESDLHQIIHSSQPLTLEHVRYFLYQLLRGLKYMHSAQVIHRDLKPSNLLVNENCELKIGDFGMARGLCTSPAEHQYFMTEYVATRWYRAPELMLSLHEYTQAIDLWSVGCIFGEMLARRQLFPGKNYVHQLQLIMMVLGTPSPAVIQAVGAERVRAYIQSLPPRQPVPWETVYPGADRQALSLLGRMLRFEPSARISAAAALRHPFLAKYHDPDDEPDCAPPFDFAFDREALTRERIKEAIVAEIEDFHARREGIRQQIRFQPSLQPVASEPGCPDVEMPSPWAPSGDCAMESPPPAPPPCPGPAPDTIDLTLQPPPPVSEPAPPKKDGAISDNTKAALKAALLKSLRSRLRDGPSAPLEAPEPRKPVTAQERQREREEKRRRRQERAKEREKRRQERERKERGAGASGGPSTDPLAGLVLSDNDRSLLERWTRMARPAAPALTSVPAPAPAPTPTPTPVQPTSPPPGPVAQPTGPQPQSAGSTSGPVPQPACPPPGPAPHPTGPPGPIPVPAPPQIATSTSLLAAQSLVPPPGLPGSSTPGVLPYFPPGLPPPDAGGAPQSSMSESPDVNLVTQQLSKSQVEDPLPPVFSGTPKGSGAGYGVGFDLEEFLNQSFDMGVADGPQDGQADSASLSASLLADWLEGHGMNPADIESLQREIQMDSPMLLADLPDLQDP

Take `COc1cc(N2CCN(C)CC2)ccc1Nc1ncc2c(n1)N(C)c1ccccc1C(=O)N2CC(F)(F)F` [DCLK1-IN-1]: the pKd in data set [1] (ITC Kd, purified recombinant DCLK1 protein, Table 1) was 7.26; in [1] (Kd, ITC, 20 μM DCLK1, 200 μM compound, Supplementary Table 2 and text), 6.96. Further, the pIC50 at ERK5 [2] was 5.74; on ERK5 [3], 5.40; against ERK5 [4], 5.27; on LRRK2 (LRRK2 kinase assay IC50, ADAPTA) it was 5.16; in the data set with PATU-8988T cells [5] (Homo sapiens, PaTu 8988t), less than 4.70; in the data set on PATU-8988T cells [6] (Homo sapiens, PaTu 8988t) it was less than 4.70. Besides, the pIC50 is less than 4.70 in the data set on PATU-8902 cells [7] (Homo sapiens, PaTu 8902, 120 h); less than 4.70 in the data set on PATU-8902 cells [8] (Homo sapiens, PaTu 8902, 120 h); less than 4.70 in the data set on PANFR0172_T4 (Homo sapiens, 168 h); less than 4.70 with PANFR0029_T2 (Homo sapiens, 168 h). For the same compound, the “effect on zebrafish CNS or other organ system development” value with zebrafish is “no discernable effect”. In the data set on rat hippocampal neurons, the “effect on neuronal viability” value is given as “no effect on neuronal viability”. For the same compound, the “tolerability (maximum tolerated dose study)” value in [9] was “well-tolerated”.

For `CCOc1cc(N2CCC(O)CC2)ccc1Nc1ncc2c(n1)N(C)c1ccccc1C(=O)N2C` [XMD8-92], the pIC50 on LRRK2 (read-out: LRRK2 kinase assay IC50, ADAPTA) is 7.44; with PATU-8988T cells [5] (cell viability, P.R. = partial response), 5.70; in the data set with PATU-8988T cells [6] (cell viability), 5.22; in the data set with PATU-8902 cells [7] (cell viability, 120 h), less than 4.70; in the data set on PATU-8902 cells [8] (cell viability, 120 h, P.R. = partial response), less than 4.70; in the data set with PANFR0172_T4 (viability, 7 d, P.R. = partial response), less than 4.70. For the same compound, in the data set with PANFR0029_T2 (viability, 7 d, DCLK1-negative organoids), the pIC50 is 5.15.

The record behind these values is publication PMC7246176 (Nature chemical biology, 2020).
